Source: PubChem BioAssay
Sampled rows, rich in hits. Any-hit rate of the full collection: about 4.8%.
UCH37 DUB inh: human UCH37 deubiquitinating enzyme inhibition. Q9Y5K5. 0.33% of 330,000 active. AID 588478. purified proteasome/UCH37, Ub-AMC cleavage fluorescence. inhibition, % (concentration not given with the values);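 active = mean inhibition over replicate wells above about 20%, limit read from the data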
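Signal – fluorescence, ex 355 nm, em 460 nm · System – Proteasome-bound UCH37 · Input – 0.15 nM proteasome as dispensed · Timing – 30 min preincubation with enzyme, 25 min cleavage at room temperature · Read-out basis – percent inhibition of cleavage signal versus uninhibited and no-proteasome wells · Medium – Tris-HCl pH 7.4 with ATP-MgCl2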
ALR inh: blocks human ALR sulfhydryl oxidase activity; P55789; purified ALR, DTT oxidation, H2O2 HRP-luminol luminescence; inhibition, % (no concentration beside the values); 3.8% of 290,000 active;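 active = mean replicate inhibition above about 79%, with every replicate also reaching it, limit read from the data; inconclusive = only one of the two criteria met; inactive = mean below limit and not every replicate reaching it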
Target sequence (P55789 whole entry, looked up): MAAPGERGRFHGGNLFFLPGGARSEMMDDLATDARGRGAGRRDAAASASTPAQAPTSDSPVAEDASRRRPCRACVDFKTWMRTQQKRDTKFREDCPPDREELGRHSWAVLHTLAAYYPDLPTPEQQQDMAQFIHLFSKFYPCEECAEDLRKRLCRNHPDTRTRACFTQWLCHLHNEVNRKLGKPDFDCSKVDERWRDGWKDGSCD
NALP1 inh: inhibitors of NALP1 inflammasome in yeast. S. cerevisiae NALP1/ASC/caspase-1 growth, X-gal OD620, 72 h. inhibition, % at 10 µM. 0.61% of 280,000 active; in the data active = inhibition mostly above about 24%, no sharp cut-off; inactive = mostly below about 32%
ATG4B inh: inhibitors of human ATG4B cysteine protease. Q9Y4P1. ATG4B cleavage of LC3-PLA2, NBD-HPC fluorescence, 1 h. inhibition, % at 8.33 µM. 0.51% of 340,000 active; in the data active = inhibition above about 40%
Target sequence (Q9Y4P1 whole entry, looked up): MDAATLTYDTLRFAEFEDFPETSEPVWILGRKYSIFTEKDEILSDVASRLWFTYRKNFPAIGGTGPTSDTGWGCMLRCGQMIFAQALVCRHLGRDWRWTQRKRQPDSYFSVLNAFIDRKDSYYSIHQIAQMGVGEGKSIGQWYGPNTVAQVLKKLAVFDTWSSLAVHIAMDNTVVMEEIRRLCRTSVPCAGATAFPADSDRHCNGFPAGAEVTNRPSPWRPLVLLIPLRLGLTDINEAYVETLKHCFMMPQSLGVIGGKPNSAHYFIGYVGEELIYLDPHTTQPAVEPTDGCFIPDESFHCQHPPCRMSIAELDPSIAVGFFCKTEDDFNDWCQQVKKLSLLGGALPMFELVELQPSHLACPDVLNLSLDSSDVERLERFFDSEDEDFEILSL
Calb FLC: affects C. albicans growth with fluconazole. C. albicans CaCi-2 + fluconazole, Alamar Blue growth, 48 h. growth inhibition, % (no concentration beside the values). 0.57% of 300,000 active. AID 1979;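 active = growth inhibition above about 58% in most replicates, limit read from the data, passing the limit was not always enough; inconclusive = exactly half the replicates above a set limit; inactive = most replicates below a set limit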;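 note: all wells also contain fluconazole at 8 µg/ml as a sub-toxic cotreatment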
NALP3 yeast inh: blocks the NALP3 inflammasome reconstituted in yeast. Yeast reconstituted NLRP3/ASC/caspase-1, beta-gal luminescence, 24 h. inhibition, % at 10 µM. 0.39% of 330,000 active;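 active = inhibition of 50% or more; inactive = inhibition below 50%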
NALP3 yeast conf: NALP3 inhibition confirmation in yeast | shares compounds with NALP3 yeast inh | yeast expressing human NALP3, luminescence | inhibition, % at 10 µM | 81% of 1,300 active | AID 435006; in the data active = inhibition above about 48%
Casp1 ASC ctr: active in yeast caspase-1-ASC counter-screen for NALP3 inhibitors; shares compounds with NALP3 yeast inh; yeast expressing Caspase-1-ASC, luminescence counter screen; inhibition, % at 10 µM; 66% of 1,000 active
NALP3 retest: confirmation retest of NALP3 inhibitors in yeast. shares compounds with NALP3 yeast inh. yeast expressing human NALP3, luminescence read-out. inhibition, % at 10 µM. 53% of 1,000 active
Hits are given with their value; n = inactive; u = inconclusive; x = not tested or not shown; + = active, no number. Cut-off read from the data, not from the text of the source, unless noted: active = inhibition above about 50%; inactive = the rest.

SMILES | UCH37 DUB inh | ALR inh | NALP1 inh | ATG4B inh | Calb FLC | NALP3 yeast inh | NALP3 yeast conf | Casp1 ASC ctr | NALP3 retest
CC(=NNC(=O)c1cc(-c2ccc(Br)s2)[nH]n1)c1ccco1 | n | x | x | x | x | x | x | x | x
Cc1ccc(Sc2ccc(NC(=O)CCl)cc2)cc1C | n | 98.3 | 57.3 | n | n | 66.4 | 76.4 | 61.9 | 66.2
NCCc1nnc(SCc2ccccc2)o1 | n | n | n | n | n | 61.4 | 74.8 | 60.6 | 61.0
O=S(=O)(c1ccc(Cl)cc1)n1ccc2cccnc21 | n | n | n | n | n | 61.5 | 61.4 | 56.2 | n
Brc1ccc(-c2csc(NC3=NCCCCC3)n2)cc1 | n | n | n | n | n | 57.9 | 55.4 | n | n
O=C(NN=Cc1c(Cl)cccc1Cl)c1n[nH]c2c1CCCC2 | n | x | x | x | x | x | x | x | x
CCCOc1ccc(C=c2sc3ncnn3c2=O)cc1 | n | x | x | x | x | x | x | x | x
CCOc1ccc2nc(-c3ccc(OC)c(OC)c3)cc(C(=O)O)c2c1 | n | n | n | n | n | n | x | x | x
Clc1ccc(CONC=Nc2ncnc3sccc23)cc1 | n | x | x | x | x | x | x | x | x
CSCc1c(C(=O)OCC(=O)c2ccc[nH]2)oc2ccccc12 | n | x | x | 46.2 | x | 51.0 | 67.5 | 55.3 | n
NCCc1nnc(SCc2ccccc2F)o1 | n | n | n | n | n | 62.8 | 74.4 | 68.5 | 69.5
COc1ccc2cc(C(C)=NNC(=O)C3CC3)ccc2c1 | n | x | x | x | x | x | x | x | x
C/C(CC(C)(C)C1CCCCC1)=N\NC(N)=S | x | n | n | n | 104.4 | 54.5 | n | x | x
COc1cc(C=NNC(=O)Nc2ccccc2)ccc1OC(C)=O | n | x | x | x | x | x | x | x | x
Cc1ccc(C(C[N+](=O)[O-])c2c(N)n(C)c(=O)n(C)c2=O)cc1 (configuration not stated) | x | n | + | n | n | 70.2 | 63.6 | 78.2 | 52.7
Cc1ccc(C)c(Sc2ccc(NC(=O)CCl)cc2)c1 | n | 86.2 | x | n | n | 81.1 | 81.2 | 87.8 | 73.8
CN1CCN(c2ccc(NC(=O)c3cccc(S(=O)(=O)N4CCCC4)c3)cc2)CC1 | n | n | x | n | x | n | x | x | x
COc1ccccc1C(=O)NC(=S)/C=C1/N(C)c2ccccc2C1(C)C | n | x | n | n | n | n | x | x | x
O=S(=O)(c1ccc(Cl)cc1Cl)n1ccc2cccnc21 | n | n | n | n | n | 72.9 | 67.1 | 65.5 | n
CC1(C)CC(=O)C(=Cc2cn(-c3ccccc3)nc2-c2ccccc2)C(=O)C1 | n | n | x | n | u | 53.9 | 83.2 | n | n
O=C(O)c1cc(NN=Cc2ccc3c(c2)OCCO3)ccc1Cl | n | x | x | x | x | x | x | x | x
COc1ccc(NC2=C(NCCO)C(=O)c3ccccc3C2=O)cc1 | n | n | n | n | n | n | x | x | x
Cc1cc(NC(=O)CSc2nc(Cc3ccc(O)cc3)c(C)[nH]2)no1 | n | n | n | n | n | n | x | x | x
C=C(C)CNC(=S)NN=C1CCCCc2ccccc21 | n | x | x | x | x | x | x | x | x
COc1cc(C(C[N+](=O)[O-])c2c(C)cc3ccccn23)ccc1O (configuration not stated) | n | n | n | n | n | n | x | x | x
SMILES | UCH37 DUB inh | ALR inh | NALP1 inh | ATG4B inh | Calb FLC | NALP3 yeast inh | NALP3 yeast conf | Casp1 ASC ctr | NALP3 retest
C#CCOc1ccc2c3c(c(=O)oc2c1)CCCC3 | n | n | n | n | n | 59.0 | 61.8 | 60.0 | n
Cc1ccc2nc(Cl)c(C=NNC(=O)c3ccccc3O)cc2c1 | n | x | x | x | x | x | x | x | x
CSc1ccc(C=NNC(=O)CN2CCN(Cc3ccccc3Cl)CC2)cc1 | n | x | x | x | x | x | x | x | x
C[C@H](N)c1nnc(SCC(=O)c2ccc(Cl)cc2)o1 | n | x | n | n | n | n | x | x | x
COCCCNC(=O)c1c(N)n(N=Cc2cccnc2)c2nc3ccccc3nc12 | n | x | x | x | x | x | x | x | x
COc1cc(C(C[N+](=O)[O-])c2c(N)n(C)c(=O)n(C)c2=O)ccc1O (configuration not stated) | n | n | n | n | n | 50.2 | n | x | x
CCN1CCN(c2c(Cl)cccc2NC(=O)c2cccs2)CC1 | n | n | n | n | n | n | x | x | x
COc1ccc(NS(=O)(=O)c2cccc(C(=O)NN=Cc3cn(-c4ccccc4)nc3-c3ccccc3)c2)cc1 | n | x | x | x | x | x | x | x | x
Cc1ccc(C)c(CSc2nnc(CCN)o2)c1 | n | n | n | n | n | 72.3 | 79.6 | 64.7 | 71.7
CC(=NNC(=O)Cn1nc(C)c([N+](=O)[O-])c1C)c1ccco1 | n | x | x | x | x | x | x | x | x
O=C(N/N=C/C(Br)=C\c1ccccc1)c1ccco1 | x | n | n | n | n | 63.8 | 77.2 | 74.0 | 53.5
COc1cc(CNC(C)c2ccccc2)cc(Cl)c1OCC(=O)Nc1ccccc1 (configuration not stated) | n | x | n | n | n | 53.0 | n | x | x
COc1cccc2cc(C(=O)c3ccccc3)oc12 | n | n | n | n | n | 50.1 | n | x | x
COc1ccc(C=NNC(=S)Nc2cc(C(F)(F)F)ccc2Cl)cc1 | n | x | x | x | x | x | x | x | x
CCC(C)c1ccccc1NC(=O)c1cc2cccc([N+](=O)[O-])c2[nH]1 (configuration not stated) | n | n | x | n | n | 51.7 | n | x | x
COc1cc(C=Nn2c(-c3cc(C)[nH]n3)n[nH]c2=S)ccc1O | n | x | x | x | x | x | x | x | x
Cc1cccc2nc(-c3ccco3)c(Nc3ccccc3)n12 | n | x | n | n | n | n | x | x | x
CCCCCCCCCCCCCCCC[n+]1cccc2ccccc21 | 87.7 | n | 98.5 | 51.4 | x | 73.0 | n | x | x
Nc1nc(-c2ccccc2)c(-c2ccc([N+](=O)[O-])cc2)s1 | n | x | n | n | n | 95.0 | 97.8 | 97.6 | 94.7
O=C1Nc2ccccc2/C1=C/c1ccccc1Cl | n | x | n | n | n | 54.6 | 68.6 | n | n
COc1cc(C(=O)NN=Cc2ccc(OC(=O)c3cccc(C)c3)cc2)ccc1O | n | x | x | x | x | x | x | x | x
C/C(N)=C(/C#N)C(=O)COC(=O)CSc1ccc2ccccc2c1 | n | n | n | n | n | n | x | x | x
Cc1c(C)c2cccnc2c2ncccc12 | n | n | x | n | x | 78.3 | 85.9 | 96.3 | 85.7
COc1cccc(F)c1C(C[N+](=O)[O-])c1c(N)n(C)c(=O)n(C)c1=O (configuration not stated) | n | n | + | n | 101.3 | 63.6 | n | 56.1 | n
Cc1nnsc1C(=O)NNc1ccc(Cl)cc1 | n | n | n | n | n | n | x | x | x
O=S(=O)(NCC(c1ccco1)N1CCN(c2ccccc2)CC1)c1ccc(F)cc1 (configuration not stated) | n | n | n | n | n | n | x | x | x
Cc1ccc(N=Nc2ccc(O)c(C=NNC(=O)c3ccc(N)cc3)c2)cc1C | n | x | x | x | x | x | x | x | x
